Measured values as given in paper PMC4818360 (Iranian Journal of Basic Medical Sciences, 2016).

Experiments:
[1] = DPPH free radical scavenging assay; details: methanolic solutions, 30 min, 517 nm, mean ± SD (n = 3)
Procedure, shortened: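 DPPH stock (60 μM in methanol), 1 ml, mixed with 1 ml of test compound or standard at 0.0125, 0.025, 0.05, 0.1 and 0.2 mg/ml. Shaken, left 30 min, then read at 517 nm. Scavenging % = (Ac−At)/Ac×100, where the control holds all reagents except the compound. BHT was the standard. IC50 came from logarithmic non-linear regression; three replicates.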

[2] = Hydrogen peroxide scavenging assay; details: at 0.312 mg/ml, 20 min, 230 nm, mean ± SD (n = 3)
Procedure, shortened: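 H2O2 was made at 40 mM in saline phosphate buffer, pH 7.4, and its level checked at 230 nm. 100 μl of methanolic test compound or standard solution (0.312 mg/ml) went into 2 ml of H2O2 solution. A230 was read after 20 min against a blank of compound in buffer without H2O2. Scavenging % = (Ac−At)/Ac×100. BHT and gallic acid were standards; three replicates.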

[3] = target: mushroom tyrosinase (EC 1.14.18.1) (Agaricus bisporus, UniProt C7FF04); test: biochemical
mushroom tyrosinase (EC 1.14.18.1), sequence (C7FF04 1-392): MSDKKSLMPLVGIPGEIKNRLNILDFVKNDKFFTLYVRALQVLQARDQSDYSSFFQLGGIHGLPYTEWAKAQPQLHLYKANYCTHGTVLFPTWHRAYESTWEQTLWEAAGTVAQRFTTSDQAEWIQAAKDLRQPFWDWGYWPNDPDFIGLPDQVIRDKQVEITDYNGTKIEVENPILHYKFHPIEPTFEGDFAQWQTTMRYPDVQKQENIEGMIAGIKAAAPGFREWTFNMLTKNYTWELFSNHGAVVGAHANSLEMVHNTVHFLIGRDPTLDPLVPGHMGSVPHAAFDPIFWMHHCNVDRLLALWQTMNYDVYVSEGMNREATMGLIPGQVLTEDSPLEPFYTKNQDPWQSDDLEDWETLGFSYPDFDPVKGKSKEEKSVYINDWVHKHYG

Cc1cc(C(C)(C)C)c(O)c(C(C)(C)C)c1 [BHT, Butylated hydroxyl toluene, reference compound]
IC50 values for DPPH [1]: 49.19 ± 1.7 µg/mL | H2O2 Scavenging [2]: 78.52±1.85%

Cn1cc(O)c(=O)cc1CNc1ccc(O)cc1 [Compound 3, 5-Hydroxy-2-[(4-hydroxyphenylamino)methyl]-1-methylpyridin-4(1H)-one]
IC50 values for DPPH [1]: 34.38 ± 1.9 µg/mL | IC50 [3]: 404 ± 14 µM | H2O2 Scavenging [2]: 63.70±1.49%

COc1ccc(NCc2cc(=O)c(O)cn2C)cc1 [Compound 2, 5-Hydroxy-2-[(4-methoxyphenylamino)methyl]-1-methylpyridin-4(1H)-one]
IC50 values for DPPH [1]: 44.62 ± 2.9 µg/mL | IC50 [3]: 617 ± 19 µM | H2O2 Scavenging [2]: 64.97±0.96%

O=c1cc(CNc2cccc([N+](=O)[O-])c2)[nH]cc1O [Compound 11, 5-Hydroxy-2-[(3-nitrophenylamino)methyl]pyridin-4(1H)-one]
IC50 values for DPPH [1]: 25.17 ± 1.8 µg/mL | IC50 [3]: 217 ± 9 µM | H2O2 Scavenging [2]: 61.77±1.16%

O=C(O)c1cc(O)c(O)c(O)c1 [Galic acid, gallic acid, reference compound]
H2O2 Scavenging [2]: 97.39±0.76%
